Assay results reported in the EternaBench riboswitch data.

System: MS2 coat protein
Experiment: apparent Kd, MS2 coat protein; higher = weaker binding; RNA-MaP array; FMN 200 µM where present
Summary of the method: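 In 100 mM Tris-HCl pH 7.5, 80 mM KCl, 4 mM MgCl2, BSA, DTT, yeast tRNA and Tween-20, SNAP-549-labelled MS2 coat protein was titrated from 0.7 or 1.5 nM, doubling to 3 µM, over designs transcribed by stalled E. coli RNA polymerase on Illumina sequencing-chip clusters. This was done first without ligand, then with ligand held constant. After green signal was normalised to red-channel RNA signal and control-cluster median Fmax, the apparent Kd was taken as the median of filtered per-cluster binding-curve fits.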

[1] = designed as: OFF switch for flavin mononucleotide, no ligand
[2] = ligand present: flavin mononucleotide, designed as: OFF switch for flavin mononucleotide
[3] = designed as: ON switch for flavin mononucleotide, no ligand
[4] = ligand present: flavin mononucleotide, designed as: ON switch for flavin mononucleotide

| Sequence | apparent Kd [1] | apparent Kd [2] | apparent Kd [3] | apparent Kd [4] |
| --- | --- | --- | --- | --- |
| GUGUAGUGAGGAUAUACAUGAGGAUCACCCAUGUGAAUAAGAUAGAAUAAGAUAAAGUGUAGAAGGUAUAGUGU | 53.2 nM | 35.3 nM | – | – |
| GAUUUGUGAGGAUAUACAUGAGGAUCACCCAUGUGUGUCCAUACGCGUGAGUCUUCAUGUAGAAGGCGCGGGUC | 17.1 nM | 15.6 nM | – | – |
| GUGGUCAGACAUGAGGAUCACCCAUGUGGAAUAAAUAACAGACAGGAUAUAUAAUAUAGGAUAUAGUAGAAGGGUCGAUUGGUG | – | – | 81.9 nM | 85.8 nM |
| UAAUAAAGUGUGAGGAUAUGCUGGUCCAUAGAUCAGCAGAAGGCACAUGAGGAUCACCCAUGUAAUAUAUAAAU | 28.4 nM | 145 nM | – | – |
| UCAUGGUAGCAGGAUAUGCUAUUUAUUUUUUAUGCAGAAGGGCUUACAUGAGGAUCACCCAUGUGUUAGGUUUA | 113 nM | 25.2 nM | – | – |
| UGGAUGUAGGAGAAGGAGGACUUCAUGAGGAUCACCCAUGUGUUAGGACUUAGGAUAUUUGACAACAUGAGGAUCACCCAUGUG | – | – | 60 nM | 52.7 nM |
| GCGAUAUUGUAAGGAUAUACUCUGUGAUGAAGAGUAGAAGGUACUUACAUGAGGAUCACCCAUGUUUAACGAGAUACUAAUCGC | – | – | 16.6 nM | 13.1 nM |
| GUACUACAUGAGGAUCACCCAUGUACAAAGGUACGAGGAUAUGCAUGUACGAAAGUAUAUGCAGAAGGCGUAGUAC | – | – | 25.8 nM | 21.7 nM |
| AUGCUAUACGAAGGAUAUGGUUACAUGAGGAUCACCCAUGUAUUUUUUGUGAUCUUGUUUAAGUUCCAGAAGGUCGUAUAGCUA | 486 nM | 617 nM | – | – |
| AAAAACGGAGGAUAUACAAAAAAAAAAAAAAAAAAAAUGGGACAUGAGGAUCACCCAUGUAGAAGGCCGAAAAA | 72 nM | 164 nM | – | – |
| CACUCACAUGAGGAUCACCCAUGUCCUAGCAGGUCAGGAUAUAGCUCGGAUGCGUUGAGUCUAGAAGGGACACGUU | – | – | 96.7 nM | 62.5 nM |
| AUACAUGAGGAUCACCCAUGUUACAUGGUCUUGAUAUUACGUAGAAGGAUGAUAUUAUUAUUAGCAUAGGAUAUACAAUUUGUA | 57.5 nM | 44 nM | – | – |
| CGCUACAUGAGGAUCACCCAUGUACUAACUUGCACGUGAACGAGAAGGCCACAGCAACCCUGCGUGGAGGAUAUCGUGGUGCCA | – | – | 8.49 nM | 7.48 nM |
| AUCGGGAGAGGAUAUACAUGAGGAUCACCCAUGUUGGGAACAUCGGUUUGUUAGUUGCGUAGAAGGCUCGGGCG | 46.4 nM | 66.3 nM | – | – |
| CCUCCUGGUCAGGAUAUCGGACGUUUUAUUCGACGAGAAGGGACCACAUGAGGAUCACCCAUGUGAUGAAGAAC | 42.4 nM | 182 nM | – | – |
| AAGAAAGUUUACGAGGAUAUGUUCCGCAUAACAUGAGGAUCACCCAUGUGAACAAGAAAGGCGACGCAGAAGGCGUGAGCAAAGA | – | – | 359 nM | 43.2 nM |
| CGCUCAAGAGAGAAGGAUUGAAUCAGAAGGCGUUACAUGAGGAUCACCCAUGUAUAGUAGUGUAACGAGGAUAUGAAAUGAGCG | 133 nM | 437 nM | – | – |
| AAUAUAAAAGAGCUGGAUACUCAAACAUGAGGAUCACCCAUGUAGGAUAUCAGCACGAUAAGUGCUGAGAAGGACAACCAGCUC | 14.6 nM | 15.6 nM | – | – |
| ACAUACUAUCGAGGAUAUCGGUAAGAAAAGUUACGAGAAGGCGAUUAUAAAUUUAUAUUAUUAUACAUGAGGAUCACCCAUGUA | – | – | 20.9 nM | 21.3 nM |

| Sequence | apparent Kd [1] | apparent Kd [2] | apparent Kd [3] | apparent Kd [4] |
| --- | --- | --- | --- | --- |
| UGCGUACAAGCGGACAUGAGGAUCACCCAUGUAUUGUUAUGCGAGGAUAUCGGGAAGCAGGAUUCCGAGAAGGUGCGGUGAGCC | – | – | 19.2 nM | 17.7 nM |
| AGUAAGAUGCAGAAGGUGUCAGCGAGAGCUGCACAUGAGGAUCACCCAUGUUGUCGGUGACGACGCAAGGAUAUGCAUCUUACA | – | – | 89.2 nM | 15.8 nM |
| AGAUCACAUGAGGAUCACCCAUGUGAGGAUAUGAUACUAUGUACUUCGGUACAUAGUAUCAGAAGGCAUGUGAA | 43.5 nM | 41.1 nM | – | – |
| UGGUACAUGGGAGGAUAUCAUGUAUUCACAUGAGGAUCACCCAUGUCGAUGGAGACAUCGGAGAUUGAGAAGGCCCAUGUACCU | – | – | 1270 nM | 46.9 nM |
| AAUUCACAUGAGGAUCACCCAUGUGAGGAUAUGGAUUCGCUGGCCGUAGCCAGUGGAUCCAGAAGGCGCAUGAU | 29.2 nM | 35.6 nM | – | – |
| GUAUUUGAAGUAAGGAUAUGCCUCUGGAAACGGAGGUAGAAGGUACAUGAGGAUCACCCAUGUUUCUCUCUUGG | 16.9 nM | 27.3 nM | – | – |
| CCAUGUUAGCAGGAUAUGCAAUAAAUCUUUUAAGCAGAAGGGCUUACAUGAGGAUCACCCAUGUAUAAAGUCAA | 19.8 nM | 45.6 nM | – | – |
| AGAGUGUCAGGAUAUCCUGCUGUGCGGAAUCUGUAUUCACGGGAGAAGGGACAUGAGGAUCACCCAUGUUUGAG | 18.9 nM | 28.1 nM | – | – |
| UUAACUCAUGUAGGAUAUGCAUGGCGAAGCUACGCAGAAGGACAUGAGGAUCACCCAUGUUCUAGCGUCUGAGUACAGAUGCAA | 43.4 nM | 290 nM | – | – |
| UUCAAAUUCGUAGGAUAUGUAUAAAUUUUCUACAUGAGGAUCACCCAUGUUUCCAUUUUAAAUUGACAGAAGGACGUAAUCUAA | – | – | 30 nM | 9.73 nM |
| CGUCCACAUGAGGAUCACCCAUGUGAGGAUAUCGAUGUCCCAGGGCGGGUGCGGGACUCGAGAAGGCACUAGGU | 32.7 nM | 93.6 nM | – | – |
| GUCAGCUCGUGAGGAUAUACAUGUGCUGGAUACAGCAUUAUAUUUUUCACAUGAGGAUCACCCAUGUAGAAGGCACGAGCUGAU | 16.6 nM | 29.9 nM | – | – |
| GUGUAGAUAUCAGGAUAUCUAUUUCCUACAUGAGGAUCACCCAUGUAGAUGAUCACCCAUGUAAAGGAGAAGGGAUGUCUAUAC | – | – | 163 nM | 138 nM |
| GAUAGAGAGCAGGAUAUCUUGGGUAAGUAUCGUAGAGAAGGGCUCACAUGAGGAUCACCCAUGUGGUCCAAGAU | 14.2 nM | 32.6 nM | – | – |
| CGGUGACGUGUAGGAUAUGGAGAUGGGUUUUGGCCAGAAGGACAUGAGGAUCACCCAUGUGGUAGAGGGUUGGCGGCUGCCCGU | 16.7 nM | 18.7 nM | – | – |
| AGGAAGUCAGGAUAUGCUGCUCGUCACUUGCGUGAUGAGUAGCAGAAGGGACAUGAGGAUCACCCAUGUAAAAA | 52.6 nM | 57.9 nM | – | – |
| GGGCCGUUGCAGAAGGCCGGCGGGCUUGGCGCCGGAGGAUAUGCAUGUGCACAUGAGGAUCACCCAUGUGCCAGCCCGGAGGGA | – | – | 6.56 nM | 5.9 nM |
| GUCGUGUGAGGAUAUCGAUUAUGGAAGUCUAGAUCCAUACGCGAGAAGGCACAUGAGGAUCACCCAUGUAAUGG | 337 nM | 96.1 nM | – | – |
| ACGGAACAUGAGGAUCACCCAUGUAUCUGAGAUAAGCUCUCGCAGGAUAUUCAGAGAAGCCUAUCGGAGAAGGGUGACAGCAAA | – | – | 25.3 nM | 15.5 nM |

| Sequence | apparent Kd [1] | apparent Kd [2] | apparent Kd [3] | apparent Kd [4] |
| --- | --- | --- | --- | --- |
| UUAAUUAUACAAGGAUAUCUAUUGUUCUUUCGACAUACAUGAGGAUCACCCAUGUUAAUAUAUAUAGAGAAGGUGUAUUUUCAG | – | – | 42.2 nM | 26.3 nM |
| GUCAGCUCGUCAGGAUAUACAUGAUAGAUCGAUUAAUUAAUUAAUUUAACAUGAGGAUCACCCAUGUAGAAGGGACGAGCUGAC | 80.1 nM | 71.9 nM | – | – |
| UUUUUACAUGAGGAUCACCCAUGUCAGGAUAUGGUUAUAUUUUAUUAUUUUAUUUUUUCCAGAAGGGACUAUUA | 343 nM | 162 nM | – | – |
| UCGUACAUUCGAGGAUAUCGGUGAUUAAUAAUACGAGAAGGCGAUUUAAGGCAUAAAGCCUUAGACAUGAGGAUCACCCAUGUA | – | – | 107 nM | 70.5 nM |
| ACUGCAUAGUCAGGAUAUGCAAAAGCAGAUGCAAAGCAUCUGAACAACACAUGAGGAUCACCCAUGUAGAAGGGACUGUGCAGU | 23.3 nM | 22.4 nM | – | – |
| GGGUACAUGGGAGGAUAUCCUCAAGAGACAUGAGGAUCACCCAUGUAUUAUAAGCCUAAUGGCAUGGAGAAGGCCCAUGUACCG | – | – | 397 nM | 69.7 nM |
| AUAUUUGUGUAGAAGGUACGUGAUUAGUUAUAGUAAGGAUAUACUGACAUGAGGAUCACCCAUGUAUAAAUGGUUAAAUGUUCU | – | – | 27.9 nM | 20 nM |
| AAUUCACAUGAGGAUCACCCAUGUCAGGAUAUGGUUUCACUUUUUUCUUUUCUUGAUUCCAGAAGGGACAGCUA | 77.3 nM | 68.5 nM | – | – |
| GGGCUGGUAACAGGAUAUCGUGCCUGGCCGGAUUACAUGAGGAUCACCCAUGUCGUUGGAACCAACGAGAAGGGUUGCCUCCCA | – | – | 371 nM | 102 nM |
| ACAUGCAUAGCGAUAUGAUCGAGAGAUCAUGUCGCUAAAUUUAGAAGGACAUGAGGAUCACCCAUGUAGGAUAUGGGAGCAUGC | – | – | 87.9 nM | 17.1 nM |
| CCCUAGGUAGGAUAUACUUGGGCUCGGCUGAUGUGCCUAAAACAUGAGGAUCACCCAUGUAGAAGGACUAAGGC | 12.4 nM | 10.8 nM | – | – |
| ACAUGACAUGAGGAUCACCCAUGUGAGGAUAUGCGAAAAAAAAAAAAAAAAAAAAAAAGCAGAAGGCACAAAAA | 180 nM | 280 nM | – | – |
| CCGUGAGCAGGAUAUACAUGAGGAUCACCCAUGUCCGAUCCAAACAUGGGAAAAGAAGGUAGAAGGGUUUGAGG | 28.5 nM | 36.1 nM | – | – |
| AUAUAUAGUGUGAGGAUAUGCUGGUCCUUGGAUCAGCAGAAGGCACAUGAGGAUCACCCAUGUAGUUUAUUUUA | 31.7 nM | 76.7 nM | – | – |
| ACUUUAGUAUCACAUGUAUUACAUGAGGAUCACCCAUGUUACUAGGAUAUGUAUUAGAAUUUACAACAGAAGGAGUUAAUUUGU | 7.92 nM | 7.59 nM | – | – |
| AUGCUUCACACAGGAUAUACAUGAGGAUCACCCAUGUGUCCAAAGUAGCCGACACGAGCUACGUCGUAGAAGGGUGUGAAGCAU | 18.8 nM | 87.3 nM | – | – |
| UCAAGUAUGUAGGAUAUCGAUGUCUACGGACAUCGAGAAGGACGUACAUGAGGAUCACCCAUGUAACUUGCAUG | 464 nM | 188 nM | – | – |
| AAGCACAGAGGAUAUACAUGGGUGAUAAAAAUCAUGUAAAAACAUGAGGAUCACCCAUGUAGAAGGCUGUGCAA | 22 nM | 23.1 nM | – | – |
